A word on the IC50: it is the point on the concentration scale where inhibition reaches its midpoint. A lower IC50 goes with inhibition by little substance. In general, ILS refers to the gain in survival time of treated over control animals, in per cent.

From ChEMBL document CHEMBL1122121, “Synthesis and biological activity of 5'-substituted 5-fluoropyrimidine nucleosides” (J Med Chem, 1982) come the findings set out here.

The structures appear in SMILES notation.

Test [1] concerns L1210. In words: Concentration required for the 50% inhibition of growth of L1210 mouse leukemia cells in culture. The format is functional, cell-based. The gist of the method: (§1)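 10^5 mycoplasma-free L1210 or CCRF-CEM cells grown 48 h in RPMI 1640 with 10% fetal calf serum containing compound, then counted. Value is concentration giving 50% growth inhibition. Compounds were purified by preparative TLC until no FUrd was detectable by HPLC. Highest concentration noted was 10^-4 M.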

In test [2] the test system is CCRF-CEM. In words: Concentration required for the 50% inhibition of growth of CCRF-CEM human leukemia cells in culture. The format is functional, cell-based. The method in brief: as §1
Test [3] concerns Mus musculus. In words: Percent increase in life span(ILS) was measured in mice at a dose of 150 mg/kg. The format is functional. The method in brief: (§2)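 Female DBA/2 mice (18–22 g), groups of five, implanted ip on day 0 with 10^5 L1210 leukemia cells. Compound dissolved in PBS and given ip daily on days 1–5 (q.d. 1–5). Controls received PBS. Mice were weighed on days 1 and 7. Read-outs were mean mortality and percent increase in life span.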

Test [4] has as its system Mus musculus. Put plainly: Mortality rate was measured at a dose of 250 mg/kg. It is filed as functional. The gist of the method: as §2
Test [5] has as its system L1210. Put plainly: Antitumor activity against L1210 leukemia cells in mice at a dose of 250 mg/kg (ip) expressed as change in the body weight after 7 days. It is filed as functional, Mus musculus. The method in brief: (§3)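 Female DBA/2 mice (18–22 g), groups of five, implanted ip with 10^5 L1210 cells on day 0. Compound in PBS given ip (0.2 mL) once daily days 1–5. Controls got PBS. Mice weighed on days 1 and 7. Weight change expressed as percentage of initial weight.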

For test [6], the system named is L1210. Put plainly: Antitumor activity against L1210 leukemia cells in mice at a dose of 100 mg/kg (ip) expressed as change in the body weight after 7 days. The format is functional, Mus musculus. The method in brief: as §3
The subject of test [7] is L1210. Put plainly: Antitumor activity against L1210 leukemia cells in mice at a dose of 150 mg/kg (ip) expressed as change in the body weight after 7 days. The format is functional, Mus musculus. The gist of the method: as §3
For test [8], the system named is Mus musculus. Put plainly: Percent increase in life span(ILS) was measured in mice at a dose of 100 mg/kg. It is filed as functional. The gist of the method:
as §2

For test [9], the system named is Mus musculus. In words: Mortality rate was measured at a dose of 150 mg/kg. The format is functional. The method in brief: as §2
The subject of test [10] is Mus musculus. In words: Mortality rate was measured at a dose of 100 mg/kg. It is filed as functional. The gist of the method: as §2
Test [11] has as its system Mus musculus. In words: Percent increase in life span(ILS) was measured in mice at a dose of 250 mg/kg. The format is functional. The method in brief:
as §2

Test [12] deals with CCRF-CEM. Put plainly: Concentration required for the 50% inhibition of growth of CCRF-CEM human leukemia cells in culture; No growth inhibition was observed at a concentration of 10^-4 M. The format is functional, cell-based. The method in brief:
as §1

For test [13], the system named is L1210. In words: Concentration required for the 50% inhibition of growth of L1210 mouse leukemia cells in culture; No growth inhibition was observed at a concentration of 10^-4 M. The format is functional, cell-based. The method in brief:
as §1

Take `[N-]=[N+]=NC[C@H]1OC(n2cc(F)c(=O)[nH]c2=O)[C@H](O)[C@@H]1O` (some centres not stated): the IC50 in the test with L1210 [1] stood at 170 µM; in the test with CCRF-CEM [2] it was 350 µM.

In the case of `O=c1[nH]c(=O)n(C2O[C@H](CCl)[C@@H](O)[C@H]2O)cc1F` (some centres not stated), the ILS at 150 mg/kg with Mus musculus [3] worked out at 51%. Further, the results for the “Mean day of death” value in the test with Mus musculus [4] and in the test with Mus musculus [9] were 17.4 days and 16 days, respectively. In addition, the results for the “Change of body weight” value in the test with L1210 [5], in the test with L1210 [6] and in the test with L1210 [7] were -4.6%, -0.8% and -3.5%, respectively. Moreover, in the test on Mus musculus [8], the ILS at 100 mg/kg was found to be 47%. For the same molecule, half-maximal inhibition with L1210 [1] (IC50) was put at 3.4 µM. Moreover, the Mean survival time in the test with Mus musculus [10] came to 15.6 days. The molecule further came in with an ILS at 250 mg/kg in the test on Mus musculus [11] of 64%.

As for `Cc1ccc(S(=O)(=O)OC[C@H]2OC(n3cc(F)c(=O)[nH]c3=O)[C@H](O)[C@@H]2O)cc1` (some centres not stated), the IC50 in the test with L1210 [1] is 0.46 µM; in the test with CCRF-CEM [2], 1.8 µM.

`O=c1[nH]c(=O)n(C2O[C@H](CO[N+](=O)[O-])[C@@H](O)[C@H]2O)cc1F` (some centres not stated): the IC50 entry in the test with CCRF-CEM [12] and with L1210 [13] was “No inhibition” each time.

In turn, `O=c1[nH]c(=O)n(C2O[C@H](CF)[C@@H](O)[C@H]2O)cc1F` (some centres not stated) came in with an ILS at 150 mg/kg with Mus musculus [3] of 30%. Also, the results for the “Mean day of death” value with Mus musculus [4] and in the test with Mus musculus [9] were 16.8 days and 13.8 days, respectively. In addition, the “Change of body weight” value in the test on L1210 [5] is on record as 2.3%; in the test with L1210 [6], -5.6%; in the test on L1210 [7], 0.9%. Besides, the ILS at 100 mg/kg with Mus musculus [8] is 32%. The IC50 came to 29 µM in the test on L1210 [1] and 140 µM in the test with CCRF-CEM [2]. Moreover, in the test with Mus musculus [10], the Mean survival time came out at 14 days. In the test with Mus musculus [11], this molecule showed an ILS at 250 mg/kg of 58%.

In the test on Mus musculus [3], `CS(=O)(=O)OC[C@H]1OC(n2cc(F)c(=O)[nH]c2=O)[C@H](O)[C@@H]1O` (some centres not stated) returned an ILS at 150 mg/kg of 40%. For the same molecule, the “Mean day of death” value in the test on Mus musculus [4] came to 16.8 days; with Mus musculus [9], 14.8 days. Moreover, the “Change of body weight” value is -1.7% in the test on L1210 [5], 0% with L1210 [6] and 1.3% in the test with L1210 [7]. In the test with Mus musculus [8], this molecule yielded an ILS at 100 mg/kg of 26%. Moreover, the IC50 in the test with L1210 [1] is 0.32 µM; in the test on CCRF-CEM [2], 0.66 µM. In the test with Mus musculus [10], the Mean survival time came out at 13.4 days. The same molecule registered an ILS at 250 mg/kg with Mus musculus [11] of 58%.

For the molecule `O=c1[nH]c(=O)n(C2O[C@H](CI)[C@@H](O)[C@H]2O)cc1F` (some centres not stated), in the test on L1210 [6], the “Change of body weight” value came to 0%. The IC50 with L1210 [1] was found to be 5 µM; in the test with CCRF-CEM [2] it was 27 µM.

With `NC[C@H]1OC(n2cc(F)c(=O)[nH]c2=O)[C@H](O)[C@@H]1O` (some centres not stated), in the test with Mus musculus [3], the ILS at 150 mg/kg is 19%. The “Mean day of death” value in the test on Mus musculus [4] turned out to be 13.6 days; in the test with Mus musculus [9], 12.8 days. In addition, the “Change of body weight” value with L1210 [5] is listed as -0.9%; with L1210 [6] it was 1.8%; in the test with L1210 [7] it was -5.5%. This molecule also registered an ILS at 100 mg/kg with Mus musculus [8] of 17%. The values for the IC50 in the test on L1210 [1] and in the test with CCRF-CEM [2] were 8.7 µM and 49 µM, respectively. Further, the Mean survival time in the test on Mus musculus [10] stood at 12.4 days. Besides, the ILS at 250 mg/kg in the test with Mus musculus [11] was 28%.

In the test with Mus musculus [3], `O=c1[nH]c(=O)n(C2O[C@H](CBr)[C@@H](O)[C@H]2O)cc1F` (some centres not stated) registered an ILS at 150 mg/kg of 41%. Also, the “Mean day of death” value is 14.2 days with Mus musculus [4] and 15 days in the test with Mus musculus [9]. The “Change of body weight” value in the test on L1210 [5] is reported as -1.8%; in the test on L1210 [6] it was 1.7%. In the test with Mus musculus [8], this molecule gave an ILS at 100 mg/kg of 34%. Also, the results for the IC50 in the test with L1210 [1] and with CCRF-CEM [2] were 0.8 µM and 3.1 µM, respectively. In the test on Mus musculus [10], this molecule returned a Mean survival time of 14.2 days. The ILS at 250 mg/kg in the test with Mus musculus [11] worked out at 34%.

Consider `O=c1[nH]c(=O)n([C@@H]2O[C@H](CO)[C@@H](O)[C@H]2O)cc1F` [5-FLUOROURIDINE], for which the IC50 came to 0.005 µM with L1210 [1] and 0.05 µM with CCRF-CEM [2].

In the case of `C[C@H]1O[C@@H](n2cc(F)c(=O)[nH]c2=O)[C@H](O)[C@@H]1O` [DOXIFLURIDINE], the ILS at 150 mg/kg in the test with Mus musculus [3] came to 13%. Moreover, the “Mean day of death” value in the test on Mus musculus [4] is 12.8 days; in the test with Mus musculus [9], 12 days. The “Change of body weight” value in the test with L1210 [5] is 0%; with L1210 [6], 5.7%; in the test on L1210 [7] it was 4.8%. The ILS at 100 mg/kg in the test on Mus musculus [8] is 8%. For the same molecule, the IC50 was 3.6 µM in the test on L1210 [1] and 22 µM with CCRF-CEM [2]. In the test on Mus musculus [10], the Mean survival time came to 11.4 days. The same molecule returned an ILS at 250 mg/kg with Mus musculus [11] of 20%.

`O=c1[nH]cc(F)c(=O)[nH]1` [FLUOROURACIL]: the values for the IC50 in the test on L1210 [1] and in the test with CCRF-CEM [2] were 0.5 µM and 5 µM, respectively.
